Measured values published in ChEMBL document CHEMBL4823251, “Structure-Based Exploration of Selectivity for ATM Inhibitors in Huntington's Disease” (J Med Chem, 2021).
Values after ≈ are worked out from the molar mass of the structure shown.

What was measured:
[1] = target: T1, Serine-protein kinase ATM (Homo sapiens, UniProt Q13315); experiment: Inhibition of full length recombinant FLAG-tagged human ATM assessed as decrease in p53 S15 phosphorylation using full length myc-tagged p53 as substrate incubated for 30 mins in presence of ATP by ELISA
How it was run: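 Buffer was 25 mM HEPES pH 7.5 with MgCl₂, MnCl₂, Brij-35, glycerol, BSA and DTT (0.1% DMSO); reaction ran 30 min at 20 °C and was stopped with 70 mM EDTA. Product captured on anti-myc-coated plates and detected with anti-p53 pS15, HRP secondary and TMB, absorbance at 450 nm.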

[2] = target: T1, Serine-protein kinase ATM; experiment: Inhibition of ATM in human U2OS cells assessed as reduction in etoposide-stimulated KAP1 phosphorylation incubated for 60 mins by immunoreactivity assay; assay type: cell-based
How it was run: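 U2OS cells plated overnight at 6k cells/well (37 °C, 5% CO₂), then treated with compound titrations (0.3% DMSO) plus 100 μM etoposide for 60 min. Cells fixed in cold methanol and stained for phospho-KAP1 and total KAP1 using IRDye secondaries on a LI-COR Odyssey. IC50 is the mean of at least two experiments.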

[3] = target: T2, Phosphatidylinositol 3-kinase catalytic subunit type 3 (Homo sapiens, UniProt Q8NEB9); experiment: Inhibition of full length recombinant GST-tagged human VPS34 expressed in baculovirus expression system using PI/PS as substrate incubated for 60 mins in presence of ATP at Km concentration by luminescence assay
Homo sapiens [4] = species: Homo sapiens; experiment: Selectivity ratio of Ki for full length recombinant GST-tagged VPS34 expressed in baculovirus expression system using PI/PS as substrate incubated for 60 mins in presence of ATP at Km concentration by luminescence assay to Ki for full length recombinant FLAG-tagged human ATM assessed as decrease in p53 S15 phosphorylation using full length myc-tagged p53 as substrate incubated for 30 mins in presence of ATP by ELISA
How it was run: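 ADP-Glo luminescence read-out. ATM reaction: 0.75 nM enzyme, 25 nM myc-p53, 10 μM ATP, 30 min at 20 °C, p53 S15 phosphorylation by ELISA. Ki values are means of at least two experiments.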

[5] = Kinetic solubility of the compound in pH 7.4 PBS buffer incubated for 2 hrs using orbital shaker by LC-UV mass spectrometry; assay type: physicochemical; details: read-out: Kinetic_solubility
How it was run: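 Shaken on an orbital shaker for 2 h at room temperature, then filtered. Filtrate analysed by LC-UV with MS confirmation, calibrated against 200 μM and 10 μM DMSO dilutions.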

[6] = Effective efflux ratio of apparent permeability across basolateral to apical over apical to basolateral side in MDCK-MDR1 cells assessed as efflux ratio after 1 hr by LC-MS/MS analysis; assay type: ADME, cell-based, Canis lupus familiaris; details: dog, mdck-mdr1, 1 h
How it was run: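 MDCKII MDR1 and wild-type cells seeded at 2 × 10⁵ cells/well in Transwells, cultured 3 days. Test compounds 10 μM in HBSS with 25 mM HEPES pH 7.4, dosed apical or basolateral in duplicate, 1 h at 37 °C. Lucifer yellow monolayer check, wells above 100 nm/s rejected. LC–MS/MS read-out. ER = Papp B>A/A>B. EER = MDR1 ER over wild-type ER.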

[7] = Apparent permeability across apical to basolateral side in MDCK-MDR1 cells after 1 hr by LC-MS/MS analysis; assay type: ADME, cell-based, Canis lupus familiaris; details: dog
How it was run: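 MDCKII-MDR1 and wild-type cells seeded at 2 × 10⁵ cells/well on Transwells and cultured 3 days. Test compound at 10 μM in HBSS with 25 mM HEPES, pH 7.4, added apical or basolateral in duplicate. Lucifer yellow used as integrity check; wells above 100 nm/s rejected. Sampled after 1 h at 37 °C and quantified by LC–MS/MS. Papp taken from the apical-to-basal direction.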

[8] = Intrinsic clearance in C57Bl/6 mouse pooled liver microsomes at 1 uM measured up to 40 mins in presence of NADPH by LC-MS/MS analysis; assay type: ADME, Microsome; details: read-out: CLH
How it was run: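 Reaction started with 1 mM NADPH. Sampled at 0, 5, 10, 20 and 40 min, quenched in acetonitrile with internal standard, and analysed by LC–MS/MS.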

[9] = target: DNA-dependent protein kinase catalytic subunit (Homo sapiens, UniProt P78527); experiment: Inhibition of DNA-PK isolated from human HeLa nuclear extract using full length His-tagged p53 as substrate measured after 75 mins in presence of ATP by HTRF assay; assay type: subcellular, Nucleus
How it was run: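 Buffer was 50 mM HEPES pH 7.5, 5 mM MgCl₂, 0.01% Brij35, 1 mM DTT and 1 μg/mL sheared calf thymus DNA; reaction ran 75 min at 20 °C. Stopped with d2-anti-6HIS and cryptate anti-phospho-p53 antibodies in KF/EDTA buffer. Read at 665/620 nm after 7 h.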

[10] = target: Serine/threonine-protein kinase ATR (Homo sapiens, UniProt Q13535); experiment: Inhibition of ATR in human HT-29 cells assessed as reduction in CHK1 phosphorylation incubated for 4 hrs; assay type: cell-based
How it was run: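 HT29 cells seeded at 25k/well overnight, then treated with compound titrations (0.3% DMSO) plus 10 μM gemcitabine for 4 h. Cells fixed in paraformaldehyde, permeabilized with Triton-X, and stained for phospho-Chk1 and total Chk1 using LI-COR IRDye detection. Ratio normalized to DMSO and 30 μM AZ-20 controls. IC50 is the mean of at least two experiments.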

[11] = target: T2, Phosphatidylinositol 3-kinase catalytic subunit type 3; experiment: Binding affinity to VPS34 (unknown origin)
Homo sapiens [12] = species: Homo sapiens; experiment: Selectivity ratio of Ki for DNA-PK isolated from human HeLa nuclear extract using full length His-tagged p53 as substrate measured after 75 mins in presence of ATP by HTRF assay to Ki for full length recombinant FLAG-tagged human ATM assessed as decrease in p53 S15 phosphorylation using full length myc-tagged p53 as substrate incubated for 30 mins in presence of ATP by ELISA
How it was run: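 HTRF detection of p53 S15 phosphorylation. ATM reaction: 0.75 nM enzyme, 25 nM myc-p53, 10 μM ATP, 30 min at 20 °C, anti-myc capture ELISA. Ki values are means of at least two experiments.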

[13] = Clearance in C57Bl/6 mouse at 2 mg/kg, iv administered as single dose; assay type: ADME, organism-based; details: in vivo
How it was run: (§1)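 Male C57BL/6 mice given a slow tail-vein bolus of a 0.4 mg/mL solution in 10:40:50 DMSO/PEG/H₂O, at 2 mg/kg (5 mL/kg) or 0.8 mg/kg (2 mL/kg). Plasma and brain sampled over 8 h, n = 3 per time point, and measured by LC–MS/MS. Noncompartmental analysis on mean concentrations with linear-trapezoidal AUC. Kp is the brain/plasma AUC ratio of total concentrations; Kpuu uses free concentrations, corrected by equilibrium-dialysis plasma and brain binding.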

[14] = Volume of distribution at steady state in C57Bl/6 mouse at 2 mg/kg, iv administered as single dose; assay type: ADME, organism-based; details: in vivo, read-out: Vdss; how it was run: as §1
[15] = Half life in C57Bl/6 mouse at 2 mg/kg, iv administered as single dose; assay type: ADME, organism-based; details: in vivo; how it was run: as §1
[16] = Brain to plasma permeability coefficient, Kp in C57Bl/6 mouse at 2 mg/kg, iv administered as single dose; assay type: ADME, organism-based; details: brain and plasma; how it was run: as §1
[17] = Unbound brain-to-plasma concentration ratio in C57Bl/6 mouse at 2 mg/kg, iv administered as single dose; assay type: ADME, organism-based; details: brain and plasma, read-out: K(p,uu,brain); how it was run: as §1
[18] = Bioavailability in C57Bl/6 mouse at 10 mg/kg, po or 2 mg/kg, iv; details: in vivo
[19] = Clearance in C57Bl/6 mouse at 0.8 mg/kg, iv administered as single dose; assay type: ADME, organism-based; details: in vivo; how it was run: as §1
[20] = Volume of distribution at steady state in C57Bl/6 mouse at 0.8 mg/kg, iv administered as single dose; assay type: ADME, organism-based; details: in vivo, read-out: Vdss; how it was run: as §1
[21] = Half life in C57Bl/6 mouse at 0.8 mg/kg, iv administered as single dose; assay type: ADME, organism-based; details: in vivo; how it was run: as §1
[22] = Brain to plasma permeability coefficient, Kp in C57Bl/6 mouse at 0.8 mg/kg, iv administered as single dose; assay type: ADME, organism-based; details: brain and plasma; how it was run: as §1
[23] = Unbound brain-to-plasma concentration ratio in C57Bl/6 mouse at 0.8 mg/kg, iv administered as single dose; assay type: ADME, organism-based; details: brain and plasma, read-out: K(p,uu,brain); how it was run: as §1
[24] = Bioavailability in C57Bl/6 mouse at 10 mg/kg, po or 0.8 mg/kg, iv; assay type: ADME, organism-based; details: in vivo
How it was run: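 An IV reference dose of 0.8 mg/kg was given. Plasma measured by LC–MS/MS, n = 3 per time point. %F calculated as dose-normalized PO AUCinf divided by dose-normalized IV AUCinf.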

[25] = target: Serine/threonine-protein kinase mTOR (Homo sapiens, UniProt P42345); experiment: Binding affinity to mTOR (unknown origin)

T2 sequence (Q8NEB9 whole entry): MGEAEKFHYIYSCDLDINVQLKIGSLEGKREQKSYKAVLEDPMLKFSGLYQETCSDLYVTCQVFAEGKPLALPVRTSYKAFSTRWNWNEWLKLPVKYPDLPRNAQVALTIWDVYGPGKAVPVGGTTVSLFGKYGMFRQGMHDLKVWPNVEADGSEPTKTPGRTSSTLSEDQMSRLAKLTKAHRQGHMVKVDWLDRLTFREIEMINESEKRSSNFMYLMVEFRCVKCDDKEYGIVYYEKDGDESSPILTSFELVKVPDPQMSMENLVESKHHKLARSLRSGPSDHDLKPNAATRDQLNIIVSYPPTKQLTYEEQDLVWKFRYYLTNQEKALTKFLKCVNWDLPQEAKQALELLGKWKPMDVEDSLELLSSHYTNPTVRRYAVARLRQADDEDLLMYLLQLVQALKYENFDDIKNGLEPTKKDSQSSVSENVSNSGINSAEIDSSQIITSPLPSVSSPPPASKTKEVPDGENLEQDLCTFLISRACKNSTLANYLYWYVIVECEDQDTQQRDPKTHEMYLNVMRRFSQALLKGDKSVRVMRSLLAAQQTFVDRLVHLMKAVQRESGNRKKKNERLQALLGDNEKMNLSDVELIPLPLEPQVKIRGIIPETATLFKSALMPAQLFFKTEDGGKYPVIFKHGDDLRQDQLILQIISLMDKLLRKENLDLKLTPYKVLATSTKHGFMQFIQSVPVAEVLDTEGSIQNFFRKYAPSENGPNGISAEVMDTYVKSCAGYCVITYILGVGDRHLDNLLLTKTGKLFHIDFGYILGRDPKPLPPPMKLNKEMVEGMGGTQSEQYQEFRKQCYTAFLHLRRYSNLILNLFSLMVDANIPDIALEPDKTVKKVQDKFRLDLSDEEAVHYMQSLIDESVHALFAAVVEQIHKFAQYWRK
Sequence of DNA-dependent protein kinase catalytic subunit (P78527 whole entry): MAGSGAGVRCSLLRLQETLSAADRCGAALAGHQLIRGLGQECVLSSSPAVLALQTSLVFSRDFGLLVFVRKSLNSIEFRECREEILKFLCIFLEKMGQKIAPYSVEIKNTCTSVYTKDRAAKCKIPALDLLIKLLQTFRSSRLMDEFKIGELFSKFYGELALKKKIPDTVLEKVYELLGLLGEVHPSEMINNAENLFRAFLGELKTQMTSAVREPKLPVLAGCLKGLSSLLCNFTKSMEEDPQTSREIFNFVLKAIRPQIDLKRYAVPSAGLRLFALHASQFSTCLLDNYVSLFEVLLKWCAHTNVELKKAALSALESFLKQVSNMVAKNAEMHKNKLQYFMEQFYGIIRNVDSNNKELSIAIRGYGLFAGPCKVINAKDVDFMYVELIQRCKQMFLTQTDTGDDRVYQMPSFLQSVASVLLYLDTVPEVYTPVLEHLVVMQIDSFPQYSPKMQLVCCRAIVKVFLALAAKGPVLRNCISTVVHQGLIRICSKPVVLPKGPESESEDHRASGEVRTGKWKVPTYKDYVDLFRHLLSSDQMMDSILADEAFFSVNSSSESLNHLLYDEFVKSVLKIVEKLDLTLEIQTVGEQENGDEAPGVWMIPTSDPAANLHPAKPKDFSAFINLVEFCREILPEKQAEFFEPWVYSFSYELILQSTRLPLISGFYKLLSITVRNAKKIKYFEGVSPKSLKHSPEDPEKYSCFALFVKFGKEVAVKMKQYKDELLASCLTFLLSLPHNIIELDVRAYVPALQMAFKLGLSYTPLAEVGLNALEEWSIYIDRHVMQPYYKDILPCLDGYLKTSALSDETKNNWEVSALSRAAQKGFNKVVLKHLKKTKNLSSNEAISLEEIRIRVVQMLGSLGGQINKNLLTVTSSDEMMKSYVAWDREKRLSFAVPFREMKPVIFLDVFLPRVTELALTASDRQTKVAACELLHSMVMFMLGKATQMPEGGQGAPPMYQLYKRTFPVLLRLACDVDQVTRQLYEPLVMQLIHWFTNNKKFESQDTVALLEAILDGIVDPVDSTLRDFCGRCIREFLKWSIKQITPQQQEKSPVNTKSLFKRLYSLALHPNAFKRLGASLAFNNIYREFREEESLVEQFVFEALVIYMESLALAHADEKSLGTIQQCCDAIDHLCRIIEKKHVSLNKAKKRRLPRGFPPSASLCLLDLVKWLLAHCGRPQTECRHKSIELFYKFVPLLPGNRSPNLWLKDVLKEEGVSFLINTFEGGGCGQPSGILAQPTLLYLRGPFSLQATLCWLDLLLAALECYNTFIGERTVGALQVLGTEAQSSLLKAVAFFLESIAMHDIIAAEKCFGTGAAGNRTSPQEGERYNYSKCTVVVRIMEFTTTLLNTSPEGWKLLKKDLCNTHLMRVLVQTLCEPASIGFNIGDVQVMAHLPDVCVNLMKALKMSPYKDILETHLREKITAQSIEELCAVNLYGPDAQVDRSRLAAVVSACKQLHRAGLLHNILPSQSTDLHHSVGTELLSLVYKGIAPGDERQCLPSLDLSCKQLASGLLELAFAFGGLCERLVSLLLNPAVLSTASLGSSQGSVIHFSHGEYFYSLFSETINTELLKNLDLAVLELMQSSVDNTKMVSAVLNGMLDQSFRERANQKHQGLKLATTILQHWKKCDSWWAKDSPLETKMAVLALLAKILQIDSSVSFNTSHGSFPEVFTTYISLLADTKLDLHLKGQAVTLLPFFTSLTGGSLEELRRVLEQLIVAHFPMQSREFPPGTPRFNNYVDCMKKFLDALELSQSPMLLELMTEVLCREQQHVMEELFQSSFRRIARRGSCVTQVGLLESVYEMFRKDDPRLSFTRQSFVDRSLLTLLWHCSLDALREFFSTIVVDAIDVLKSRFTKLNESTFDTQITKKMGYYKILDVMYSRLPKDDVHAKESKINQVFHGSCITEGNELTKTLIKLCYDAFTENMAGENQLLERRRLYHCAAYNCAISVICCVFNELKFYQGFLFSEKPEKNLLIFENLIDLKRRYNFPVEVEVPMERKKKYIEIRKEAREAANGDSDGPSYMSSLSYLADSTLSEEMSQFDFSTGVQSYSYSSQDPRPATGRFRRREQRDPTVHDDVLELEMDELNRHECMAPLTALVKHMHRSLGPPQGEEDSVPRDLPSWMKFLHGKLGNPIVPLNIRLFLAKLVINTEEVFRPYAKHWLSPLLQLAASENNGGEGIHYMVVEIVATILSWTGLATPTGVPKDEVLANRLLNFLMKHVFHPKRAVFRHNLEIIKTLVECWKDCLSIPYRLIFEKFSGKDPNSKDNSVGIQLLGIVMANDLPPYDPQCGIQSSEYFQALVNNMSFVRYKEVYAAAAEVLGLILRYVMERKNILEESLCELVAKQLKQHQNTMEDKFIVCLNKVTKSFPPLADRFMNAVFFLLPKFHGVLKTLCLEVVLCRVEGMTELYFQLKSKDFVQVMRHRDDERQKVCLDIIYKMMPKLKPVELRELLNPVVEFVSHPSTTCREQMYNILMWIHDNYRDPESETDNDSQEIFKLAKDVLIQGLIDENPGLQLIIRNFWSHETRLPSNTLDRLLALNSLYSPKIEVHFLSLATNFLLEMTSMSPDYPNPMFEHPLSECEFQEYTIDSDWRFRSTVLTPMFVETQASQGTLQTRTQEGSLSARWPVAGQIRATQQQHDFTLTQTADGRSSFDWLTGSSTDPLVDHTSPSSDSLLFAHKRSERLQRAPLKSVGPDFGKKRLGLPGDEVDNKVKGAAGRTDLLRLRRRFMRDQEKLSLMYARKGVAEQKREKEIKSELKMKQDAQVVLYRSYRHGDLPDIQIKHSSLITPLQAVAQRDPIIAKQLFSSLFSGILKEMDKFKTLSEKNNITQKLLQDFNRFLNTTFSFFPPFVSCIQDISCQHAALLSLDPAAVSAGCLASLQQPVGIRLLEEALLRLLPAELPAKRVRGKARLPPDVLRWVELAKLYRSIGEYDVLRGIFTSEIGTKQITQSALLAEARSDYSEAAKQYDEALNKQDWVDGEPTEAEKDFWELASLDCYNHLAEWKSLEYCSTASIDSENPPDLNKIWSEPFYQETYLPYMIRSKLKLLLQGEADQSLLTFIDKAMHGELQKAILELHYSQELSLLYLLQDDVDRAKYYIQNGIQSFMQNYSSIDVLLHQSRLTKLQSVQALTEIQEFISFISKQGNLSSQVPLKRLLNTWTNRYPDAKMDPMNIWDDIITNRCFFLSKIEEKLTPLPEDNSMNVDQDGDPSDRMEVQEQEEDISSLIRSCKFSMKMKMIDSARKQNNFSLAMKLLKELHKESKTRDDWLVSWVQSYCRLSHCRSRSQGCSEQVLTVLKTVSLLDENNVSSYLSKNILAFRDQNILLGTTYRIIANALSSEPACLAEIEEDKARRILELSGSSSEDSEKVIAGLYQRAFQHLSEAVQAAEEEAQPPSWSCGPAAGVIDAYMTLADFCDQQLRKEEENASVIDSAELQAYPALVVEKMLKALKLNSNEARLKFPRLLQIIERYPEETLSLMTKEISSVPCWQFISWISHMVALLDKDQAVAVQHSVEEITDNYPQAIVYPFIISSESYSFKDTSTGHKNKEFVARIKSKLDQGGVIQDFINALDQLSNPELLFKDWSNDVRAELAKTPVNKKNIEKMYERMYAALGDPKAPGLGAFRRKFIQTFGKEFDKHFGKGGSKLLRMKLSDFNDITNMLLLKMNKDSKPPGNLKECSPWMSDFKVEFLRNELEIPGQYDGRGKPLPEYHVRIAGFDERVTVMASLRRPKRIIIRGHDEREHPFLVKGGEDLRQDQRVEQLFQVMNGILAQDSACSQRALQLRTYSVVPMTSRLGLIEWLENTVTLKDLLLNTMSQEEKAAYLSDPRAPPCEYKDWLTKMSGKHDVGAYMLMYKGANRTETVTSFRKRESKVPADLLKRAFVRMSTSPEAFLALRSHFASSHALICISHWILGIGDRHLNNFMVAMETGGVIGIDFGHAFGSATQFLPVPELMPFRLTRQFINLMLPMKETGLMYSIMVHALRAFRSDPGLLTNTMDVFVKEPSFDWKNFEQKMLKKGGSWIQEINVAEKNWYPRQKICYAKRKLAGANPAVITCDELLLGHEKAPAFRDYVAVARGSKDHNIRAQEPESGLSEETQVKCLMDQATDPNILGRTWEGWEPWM

Structure (SMILES) | Ki [1] | IC50 [2] | Ki [3] | Ratio Ki (Homo sapiens [4]) | solubility kinetic at 2 h [5] | Ratio [6] | Papp A→B at 1 h [7] | CLint scaled at 1 µM [8] | Ki [9] | IC50 [10] | Ratio Ki (Homo sapiens [12]) | clearance [13] | Vd [14] | half-life [15] | Kp [16] | Kp uu [17] | other results
O=c1cc(N2CCOCC2)cc(N2CCCCC[C@@H]2Cc2ccccc2)[nH]1 | 1 nM | 230 nM | 50 nM | 50 | > 58 µg/mL | 4.3 | 55.6 ×10⁻⁶ cm/s | 69 mL/min/kg | 180 nM | > 30000 nM | 180 | 35 mL/min/kg | 3.4 L/kg | 1.6 h | 0.41 | 0.18 | Kd [11]: 11000 nM; bioavailability [18]: 68%
C[C@@H]1CCN(c2nc(N3CCOCC3)cc(=O)[nH]2)[C@H]1Cc1ccccc1 | 0.4 nM | 90 nM | 6 nM | 15 | 33 µg/mL (≈ 93.1 µM) |  |  |  | 110 nM | 5500 nM | 275 |  |  |  |  |  | clearance [19]: 115 mL/min/kg; Vd [20]: 11 L/kg; half-life [21]: 0.75 h; Kp [22]: 1; Kp uu [23]: 0.47; bioavailability [24]: 78%
O=c1cc(N2CCOCC2)cc(N2C[C@H]3C[C@H]3[C@@H]2Cc2ccccc2)[nH]1 | 2 nM |  | 98 nM | 49 | 59 µg/mL (≈ 168 µM) | 6.7 | 65.7 ×10⁻⁶ cm/s | < 75 mL/min/kg | 160 nM | > 30000 nM | 80 | 33.3 mL/min/kg | 4.7 L/kg | 2.4 h | 0.23 | 0.12 | Kd [25]: 4600 nM
